Assay outcomes deposited in PubChem by several laboratories.
Compounds with a hit are over-represented: about 4.3% of the library has one in this group of screens.
SR-BI HDL uptake = inhibitors of mouse SR-BI mediated HDL lipid uptake; Q61009; ldlA[mSR-BI] CHO cells, DiI-HDL uptake fluorescence, 3 h; inhibition, % at 12.5 µM; 0.96% of 320,000 active;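 active = mean replicate inhibition of at least 70% and a set share of replicates each scoring 70 or more; inconclusive = meets just one of the two criteria; inactive = fails both criteria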;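 also: 0% = median of neutral control wells and 100% = median of positive control wells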
SR-BI uptake up = activators of SR-BI mediated HDL lipid uptake; activation, % at 12.5 µM; CHO ldlA[mSR-BI] cells, DiI-HDL uptake fluorescence, 3 h; 100 = double the neutral-control signal; 0.096% of 320,000 active;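 active = mean replicate activation of at least 60% and every replicate at or above 60%; inconclusive = mean or all-replicate condition met, but not both; inactive = mean below 60% and not all replicates reaching 60%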;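 also: 0% = median plate neutral-control signal and 100% = twice that signal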
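System: LDL receptor-deficient CHO ldlA cells overexpressing murine SR-BI | Timing: 3 h uptake period with compound, 37 °C | Medium: HEPES-buffered (25 mM, pH 7.4) F12 plus 0.5% BSA | Dosing: Single-point compound dose | Signal: Bottom-read fluorescence, 550/595 nm | Read-out: Retained DiI signal reflecting DiI-HDL uptake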
Yeast superoxide = lowers age-related superoxide in aged yeast cells. 0.18% of 330,000 active. S. cerevisiae aged cells, superoxide DHE fluorescence; stronger effect = lower value. AID 2690. superoxide response (% of plate mean), % at 10 µM;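 active = superoxide response under a set limit, about three screen SD below normal, cut at about 65% in these data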;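 also: yeast aged for seven days with compound at 30 °C before DHE staining; 100% = average MFI of all compound-treated wells on the plate with controls excluded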
SMARCA2 act = activators of SMARCA2 function; MG213 cells, MMTV-luciferase reporter, dexamethasone, overnight; activation, % at 9.1 µM; 1% of 370,000 active; in the data active = activation above about 7.8%;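 also: 0% = vehicle wells and 100% = reference activator wells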
Lipid droplet = modulators of hepatic lipid droplet formation; AID 1656; AML12 mouse hepatocytes, oleate lipid droplets, BODIPY imaging; inhibition, % at 6.5 µM; 0.4% of 240,000 active;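 active = lipid droplet intensity inhibited by at least 50%, with more than 500 cells counted; inconclusive = wells with under 300 cells, treated as cytotoxic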
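Test system: AML12 mouse liver cells; schedule: overnight exposure; technique: high-content imaging of BODIPY-stained droplets and DAPI nuclei; read-out: % inhibition of corrected integrated BODIPY droplet signal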
AHR activator = human AHR activation. AID 2796. P35869. activation, % at 5 µM. AHR-responsive luciferase reporter cells, luminescence. 2.5% of 320,000 active; in the data active = activation above about 47%;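 also: 0% = vehicle wells and 100% = reference agonist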
* = called active by the depositor; u = inconclusive; x = not tested or not shown.

SMILES	SR-BI HDL uptake	SR-BI uptake up	Yeast superoxide	SMARCA2 act	Lipid droplet	AHR activator
CC(=O)Oc1ccc(Cl)cc1/C=C/c1cc(OC(C)=O)c2ccccc2n1	x	x	108	2	3	21
CCCCc1cc(=O)oc2cc(OCC(=O)N3CCOCC3)ccc12	2	-2	101	-1	8	11
CCCCN1CCN(C(=O)c2ccc(CNC(=O)c3cccc(Br)c3)cc2)CC1	x	x	x	2	x	x
CCOc1cccc2sc(NC(=O)CC)nc12	14	-14	111	0	24	29
COC1=C[C@H](C(=O)NCc2ccccn2)[C@H](C)[C@@H](c2ccccc2)CC1=O	x	x	x	-5	x	x
CCOc1ccc(-n2c(SCC(=O)c3ccc4ccccc4c3)nnc2-c2ccco2)cc1	x	x	x	-4	x	x
COc1ccccc1N1CCN(S(=O)(=O)c2ccc3c(c2)n(C)c(=O)c(=O)n3C)CC1	x	x	x	7	x	x
Cc1cc(Nc2ncc(Cl)cc2Cl)n[nH]1	9	-9	102	-3	1	54*
Cc1cccc(NC(=O)CSCC(=O)N=c2sccn2C)c1	-9	9	98	2	x	13
COC(=O)[C@]12C[C@H](CC(=O)NCc3cccc(C(F)(F)F)c3)C(=O)N(Cc3cccc4ccccc34)C1=C[C@H](C1CCCC1)O[C@@H]2C	x	x	x	-6	x	x
Cc1nccn1-c1ccc(NC(=O)[C@@H](Cc2ccccc2)NC(=O)[C@H]2O[C@@H](n3ccc(=O)[nH]c3=O)[C@H](O)[C@@H]2O)cc1	x	x	x	-3	x	x
O=C(CSc1n[nH]c(-c2cccnc2)n1)Nc1ccccc1C(F)(F)F	-3	3	106	-3	0	1
Nc1nc2c(ncn2[C@@H]2O[C@H](C(=O)N[C@@H](Cc3ccccc3)C(=O)NCc3ccc4c(c3)OCO4)[C@@H](O)[C@H]2O)c(=O)[nH]1	x	x	x	-5	x	x
CCOc1ccc(NC(=O)c2cc3c(C)nc4ccccc4c3o2)cc1	99*	-99	104	-2	-19	-5
CC1=C(C(=O)OC(C)C)C(c2cccc(F)c2)n2ncnc2N1 (configuration not stated)	-12	12	69	0	-64	2
CC(=O)Nc1ccc(S(=O)(=O)Nc2ccc3c(c2)OCO3)cc1	-15	15	81	-3	-4	-1
Brc1ccc2nc(-c3c[nH]c4ccccc34)cn2c1	84*	-84	94	6	0	45
COc1ccc(-n2cc(-c3ccccc3)[nH]c2=S)cc1	10	-10	90	7	11	55*
CCCCOc1ccc(C(=O)NC2CCCCN(Cc3ccc(Cl)cc3)C2=O)cc1 (configuration not stated)	x	x	x	-2	x	x
CCOc1nc(Nc2ccc(OC)c(Cl)c2)nc(N2CCN(c3ccc(OC)cc3)CC2)n1	79*	-79	84	0	-24	7
COc1cc2c(cc1NC(=O)c1cccc(F)c1)CCCC2	76*	-76	97	3	-4	25
CN1OC[C@@H]2CN(C(=S)Nc3cc(C(F)(F)F)cc(C(F)(F)F)c3)[C@H](c3ccccc3Br)C[C@@H]21	x	x	x	-3	x	x
COc1cccc(CNC(=O)[C@H]2CCCN2C(=O)[C@H]2CCCN2C(=O)c2cccc(OC)c2)c1	x	x	x	-3	x	x
CCN(CC)C(=O)C1CCCN(c2ccccc2[N+](=O)[O-])C1 (configuration not stated)	79*	-79	101	-2	-21	0
CCOC(=O)C1=C(CN2CCN(c3ccc(F)cc3)CC2)NC(=O)NC1c1cccs1 (configuration not stated)	78*	-78	112	-4	x	7
SMILES	SR-BI HDL uptake	SR-BI uptake up	Yeast superoxide	SMARCA2 act	Lipid droplet	AHR activator
CC(C)c1ccc(O)c(N)c1	-11	11	96	-3	-3	7
COc1cc(NC(=O)c2cc3ccccc3cc2O)c(OC)cc1Cl	68	-68	101	-9	-4	52*
C=CCOC(=O)Nc1c(C(=O)OC)[nH]c2ccccc12	17	-17	113	1	x	57*
CCOC(=O)N/N=C/c1ccc(OCCSc2ccc(Cl)cc2)c(OCC)c1	74*	-74	88	-4	1	10
CC1=C(C(=O)OCC(Cl)(Cl)Cl)N2C(=O)C(NC(=O)Cc3ccccc3)C2SC1 (configuration not stated)	78*	-78	103	-3	19	4
O=C(CN(Cc1ccco1)C(=O)Cn1nnc(-c2ccc(F)cc2)n1)NC1CCCC1	18	-18	88	-6	x	-4
Cc1ccc(S(=O)(=O)N2CCCCC2)cc1NC(=O)c1ccc(Cl)nc1	18	-18	89	-1	x	75*
COc1ccc(C)cc1NC(=O)NC(C)c1ccc2c(c1)OCO2 (configuration not stated)	2	-2	108	1	-28	28
CCn1nc(C)c(/C=N/NC(=S)Nc2ccc(Cl)cc2Cl)c1C	x	x	100	-2	-23	53*
COc1ccccc1Nc1ccc(N)cc1	84*	-84	90	-4	1	2
COc1ccc(N=C(C)C2=C(O)c3ccccc3C2=O)cc1	-13	13	104	3	12	-2
COc1ccc2nc(NC(=O)CCc3cc(OC)c(OC)c(OC)c3)sc2c1	72*	-72	91	-1	6	2
O=C(NC(=S)Nc1ccc(O)cc1)c1ccccc1Cl	-6	6	93	2	18	23
Nc1ccc(-c2nc3c(Cl)c(N)ccc3[nH]2)cc1	5	-5	118	-6	x	60*
CC(=O)N=c1c(C#N)cc2c(=O)n3ccccc3nc2n1Cc1ccccc1	-30	30	101	8.3*	1	0
N#CC(C#N)=C1C=CC=CN1/C(=C\c1ccco1)C(=O)c1ccccc1	54	-54	92	-11	1	19
Oc1ccc2ccccc2c1C=NCc1ccccc1	x	x	105	1	x	56*
Cc1nc2ccc(NC(=O)c3c(Cl)cccc3Cl)cc2c(=O)[nH]1	x	x	x	6	x	x
CCOC(=O)[C@H](CCc1ccccc1)N[C@@H](C)C(=O)N1Cc2cc(OC)c(OC)cc2C[C@H]1C(=O)O	x	x	x	5	x	x
CCCCNC(=O)C1(C(=O)C2CC2)CC(C(=O)OCC)=NO1 (configuration not stated)	x	x	x	-2	x	x
COc1nc(N/N=C/c2ccc(-c3ccccc3[N+](=O)[O-])o2)nc(N2CCOCC2)n1	36	-36	96	-2	1	50*
CCOc1ccccc1NC(=O)Nc1ccsc1C(=O)OC	79*	-79	99	4	0	40
COc1ccc2nc(N/C(N)=N/C(=S)Nc3cccc(C)c3)nc(C)c2c1	61	-61	107	3	0	11
O=C(N/N=C/c1ccc(-c2ccccc2[N+](=O)[O-])o1)c1cccnc1	14	-14	96	-2	-12	55*
CN(C)S(=O)(=O)Oc1ccsc1C(=O)Nc1ccccc1Cl	65	-65	103	-3	x	6
